Experimental findings from ChEMBL document CHEMBL3758135 (J Nat Prod, 2015) are described below.

By IC50 is commonly meant the concentration that inhibits the measured activity by half.

The structures appear in SMILES notation.

In one assay the target is T1, Prostaglandin E synthase (Homo sapiens, UniProt O14684).
T1 sequence (O14684 whole entry): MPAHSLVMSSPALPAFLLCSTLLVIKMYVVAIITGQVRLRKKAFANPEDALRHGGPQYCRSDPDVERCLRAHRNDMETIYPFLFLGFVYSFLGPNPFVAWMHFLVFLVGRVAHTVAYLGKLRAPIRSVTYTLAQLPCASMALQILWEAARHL
Put plainly: Inhibition of mPGES-1 in human IL-1beta-stimulated A549 cell microsomes assessed as reduction of PGE2 formation from PGH2 preincubated for 15 mins by HPLC analysis. In kind it is cell-based. Summed up:
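A549 cells stimulated with 2 ng/mL IL-1β for 72 h at 37 °C, 5% CO2, then sonicated and homogenized. Microsomal pellet collected at 174000g, 1 h, 4 °C. Membranes diluted in 0.1 M K3PO4, pH 7.4, with 2.5 mM glutathione. Compound or vehicle added for 15 min at 4 °C. Reaction started with 20 μM PGH2, stopped after 1 min with FeCl2/citric acid containing 11β-PGE2 internal standard. PGE2 measured by SPE-HPLC.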

The target in a further assay is Histone deacetylase. Put plainly: Inhibition of HDAC in human HeLa cell nuclear extract using BML-KI104 Fluor de Lys as substrate by fluorescence-based assay.

For `COc1cc(/C=C/C(=O)C(C/C=C(\C)CCC=C(C)C)C(=O)/C=C/c2ccc(OC/C=C(\C)CCC=C(C)C)c(OC)c2)ccc1OC/C=C(\C)CCC=C(C)C`, the IC50 on Prostaglandin E synthase came out at 2 µM; against Histone deacetylase, 217 µM. For the molecule `COc1cc(/C=C/C(=O)CC(=O)/C=C/c2ccc(O)c(OC)c2)ccc1O` [CURCUMIN], on Prostaglandin E synthase, the IC50 worked out at 0.22 µM.

`COc1cc(/C=C/C(=O)C(CC=C(C)C)(CC=C(C)C)C(=O)/C=C/c2ccc(OCC=C(C)C)c(OC)c2)ccc1OCC=C(C)C`: the IC50 at Prostaglandin E synthase stood at 2 µM. For `COc1cc(/C=C/C(=O)CC(=O)/C=C/c2ccc(OC/C=C(\C)CC/C=C(\C)CCC=C(C)C)c(OC)c2)ccc1OC/C=C(\C)CC/C=C(\C)CCC=C(C)C`, the IC50 at Prostaglandin E synthase was found to be 2 µM; against Histone deacetylase it was 122 µM. Taken in the same sequence, the figures for `COc1cc(/C=C/C(=O)CC(=O)/C=C/c2ccc(OC/C=C(\C)CC/C=C(\C)CCC=C(C)C)c(OC)c2)ccc1O` were 2 µM and 84.2 µM. For the molecule `COc1cc(/C=C/C(=O)CC(=O)/C=C/c2ccc(OCC=C(C)C)c(OC)c2)ccc1OCC=C(C)C`, the IC50 came to 2 µM at Prostaglandin E synthase and 347 µM against Histone deacetylase. For `COc1cc(/C=C/C(=O)CC(=O)/C=C/c2ccc(OC/C=C(\C)CCC=C(C)C)c(OC)c2)ccc1O` the same measures were 1.02 µM and 495 µM.

For `COc1cc(/C=C/C(=O)C(C/C=C(\C)CCC=C(C)C)(C/C=C(\C)CCC=C(C)C)C(=O)/C=C/c2ccc(OC/C=C(\C)CCC=C(C)C)c(OC)c2)ccc1OC/C=C(\C)CCC=C(C)C`, the IC50 on Prostaglandin E synthase was determined as 2 µM; on Histone deacetylase, 786 µM. As to `COc1cc(/C=C/C(=O)C(CC=C(C)C)C(=O)/C=C/c2ccc(OCC=C(C)C)c(OC)c2)ccc1OCC=C(C)C`, the IC50 on Prostaglandin E synthase is 2 µM.

For the molecule `COc1cc(/C=C/C(=O)CC(=O)/C=C/c2ccc(OC/C=C(\C)CCC=C(C)C)c(OC)c2)ccc1OC/C=C(\C)CCC=C(C)C`, the concentration for half-maximal inhibition (IC50) on Prostaglandin E synthase turned out to be 2 µM; against Histone deacetylase it was 188 µM. In the case of `COc1cc(/C=C/C(=O)CC(=O)/C=C/c2ccc(OCC=C(C)C)c(OC)c2)ccc1O`, the IC50 worked out at 0.93 µM at Prostaglandin E synthase and 5620 µM at Histone deacetylase.
